From ChEMBL document CHEMBL1122724, “Synthesis and kinetic studies of protease substrates containing the 1-methyl-6-aminoquinolinium ion as a fluorogenic leaving group” (J Med Chem, 1984)
Each block holds one molecule with its values, some of them ahead of it.

Experiments:
[1] = test system: C[C@H](NC(=O)OCc1ccccc1)C(=O)N[C@@H](C)C(=O)Nc1ccc2c(ccc[n+]2C)c1; assay: (§1) Kinetic constant was determined from the initial rates of enzymatic hydrolysis by the Lineweaver-Burke method against elastase at a concentration of 1.4 uM; type: protein assay
How it was run: (§2)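 Porcine pancreatic elastase assayed in 67 mM Tris-HCl pH 8.8 at 37 °C in a thermostatted cuvette. Specific activity was checked with orcein-elastin before each experiment. Leaving-group fluorescence was read at 410/550 nm (MAQ+) or 355/550 nm (6-AQ). Kinetic constants came from initial rates by Lineweaver–Burk analysis.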

[2] = test system: C[C@H](NC(=O)CCC(=O)O)C(=O)N[C@@H](C)C(=O)N[C@@H](C)C(=O)Nc1ccc2ncccc2c1; assay: as §1; type: protein assay; how it was run: as §2
[3] = test system: C[C@H](NC(=O)OCc1ccccc1)C(=O)N[C@@H](C)C(=O)N[C@@H](C)C(=O)Nc1ccc2c(ccc[n+]2C)c1; assay: as §1; type: protein assay; how it was run: as §2
[4] = target: Pancreatic elastase (Sus scrofa) (UniProt P08419+P00772); assay: as §1; type: protein assay; how it was run: as §2
[5] = (§3) Ratio of Kcat to Km of the compound
[6] = target: Serine protease 1 (Homo sapiens) (UniProt P07477); assay: Kinetic constant was determined from the initial rates of enzymatic hydrolysis by the Lineweaver-Burke method against trypsin enzyme at a concentration of 1.0 uM; conditions: Sus scrofa
How it was run: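 Trypsin, active-site titrated with p-nitrophenyl p-guanidinobenzoate, was used in 46 mM Tris-HCl pH 8.1 containing 11 mM CaCl2 at 25 °C. Hydrolysis was monitored by fluorescence, with excitation/emission 410/550 nm for MAQ+ and 355/550 nm for 6-AQ. Initial rates were fitted by the Lineweaver–Burk method.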

[7] = target: Serine protease 1 (Homo sapiens) (UniProt P07477); assay: as §3; conditions: Sus scrofa
[8] = target: Chymotrypsinogen B (Homo sapiens) (UniProt P17538); assay: Kinetic constant was determined from the initial rates of enzymatic hydrolysis by the Lineweaver-Burke method against alpha-chymotrypsin enzyme at a concentration of 2.0 uM; conditions: Sus scrofa
How it was run: (§4)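 Chymotrypsin assayed in 50 mM Tris-HCl pH 8.0 with 10 mM CaCl2 at 25 °C. Active enzyme was titrated with 2-nitro-4-carboxyphenyl diphenylcarbamate. Product release was followed fluorimetrically, with excitation 410 nm and emission 550 nm for MAQ+, and 355/550 nm for 6-AQ. Constants were taken from initial hydrolysis rates by Lineweaver–Burk plots.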

[9] = target: Chymotrypsinogen B (Homo sapiens) (UniProt P17538); assay: as §3; conditions: Sus scrofa
[10] = test system: C[n+]1cccc2cc(NC(=O)[C@H](Cc3ccccc3)NC(=O)OCc3ccccc3)ccc21; assay: Kinetic constant was determined from the initial rates of enzymatic hydrolysis by the Lineweaver-Burke method against chymotrypsin enzyme at a concentration of 2.0 uM; conditions: Sus scrofa; how it was run: as §4

Chain of Chymotrypsinogen B (Homo sapiens) (P17538 34-164 limits assumed, other chains not shown): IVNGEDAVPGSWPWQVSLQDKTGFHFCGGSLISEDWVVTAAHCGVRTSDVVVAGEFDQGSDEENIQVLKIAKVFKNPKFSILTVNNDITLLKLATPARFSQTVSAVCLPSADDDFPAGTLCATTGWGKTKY
Chain of Chymotrypsinogen B (Homo sapiens) (P17538 167-263 limits assumed, other chains not shown): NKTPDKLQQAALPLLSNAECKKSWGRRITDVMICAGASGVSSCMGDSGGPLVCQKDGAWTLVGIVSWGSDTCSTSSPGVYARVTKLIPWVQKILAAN
Chain of Serine protease 1 (Homo sapiens) (P07477 whole entry): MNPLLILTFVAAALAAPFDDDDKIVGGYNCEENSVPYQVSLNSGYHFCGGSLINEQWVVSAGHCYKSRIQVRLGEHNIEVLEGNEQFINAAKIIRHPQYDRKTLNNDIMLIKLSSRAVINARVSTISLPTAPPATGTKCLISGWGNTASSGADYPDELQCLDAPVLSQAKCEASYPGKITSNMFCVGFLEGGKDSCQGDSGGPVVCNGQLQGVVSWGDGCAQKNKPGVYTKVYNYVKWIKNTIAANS
Chain of Pancreatic elastase (Sus scrofa) (from UniProt P08419+P00772) (P00772 whole entry, looked up): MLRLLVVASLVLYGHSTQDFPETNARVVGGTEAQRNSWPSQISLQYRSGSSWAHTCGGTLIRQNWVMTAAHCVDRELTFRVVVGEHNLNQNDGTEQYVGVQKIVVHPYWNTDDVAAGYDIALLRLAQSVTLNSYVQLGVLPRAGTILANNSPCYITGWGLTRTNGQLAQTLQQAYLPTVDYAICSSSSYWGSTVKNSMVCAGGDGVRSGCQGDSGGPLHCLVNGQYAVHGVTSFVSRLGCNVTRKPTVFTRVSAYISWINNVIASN
Chain of Pancreatic elastase (Sus scrofa) (from UniProt P08419+P00772) (P08419 whole entry, looked up): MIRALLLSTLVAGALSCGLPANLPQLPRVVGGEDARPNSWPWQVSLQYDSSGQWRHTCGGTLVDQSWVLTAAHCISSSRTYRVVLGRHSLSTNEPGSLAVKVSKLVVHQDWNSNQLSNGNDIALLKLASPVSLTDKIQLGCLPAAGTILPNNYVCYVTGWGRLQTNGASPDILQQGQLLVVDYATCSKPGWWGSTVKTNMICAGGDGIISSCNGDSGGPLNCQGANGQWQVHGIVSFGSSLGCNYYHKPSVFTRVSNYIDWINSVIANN

Molecule: Pancreatic elastase (Sus scrofa) (from UniProt P08419+P00772)
- Km [1]: 4170 µM
- Km [2]: 500 µM
- Km [3]: 230 µM

Molecule: C[n+]1cccc2cc(NC(=O)C(CCCN=C(N)N)NC(=O)c3ccccc3)ccc21 (stereo not drawn)
- k cat [6]: 0.14 s⁻¹
- Ratio [7]: 636 M⁻¹ s⁻¹

Molecule: Chymotrypsinogen A (Bos taurus) (from UniProt P00766)
- Km [10]: 180 µM

Molecule: O=C(O)CCCC(=O)N[C@@H](Cc1ccccc1)C(=O)Nc1ccc2ncccc2c1
- k cat [8]: 0.14 s⁻¹
- Ratio [9]: 79 M⁻¹ s⁻¹

Molecule: N=C(N)NCCCC(NC(=O)c1ccccc1)C(=O)Nc1ccc2ncccc2c1 (stereo not drawn)
- k cat [6]: 0.6 s⁻¹
- Ratio [7]: 1500 M⁻¹ s⁻¹

Next, values leading:

- k cat [4]: 1.7 s⁻¹
- Ratio [5]: 3400 M⁻¹ s⁻¹
Molecule: C[C@H](NC(=O)CCC(=O)O)C(=O)N[C@@H](C)C(=O)N[C@@H](C)C(=O)Nc1ccc2ncccc2c1

- k cat [8]: 0.4 s⁻¹
- Ratio [9]: 2220 M⁻¹ s⁻¹
Molecule: C[n+]1cccc2cc(NC(=O)[C@H](Cc3ccccc3)NC(=O)OCc3ccccc3)ccc21

- k cat [4]: 1.09 s⁻¹
- Ratio [5]: 4740 M⁻¹ s⁻¹
Molecule: C[C@H](NC(=O)OCc1ccccc1)C(=O)N[C@@H](C)C(=O)N[C@@H](C)C(=O)Nc1ccc2c(ccc[n+]2C)c1

- k cat [4]: 0.043 s⁻¹
- Ratio [5]: 10 M⁻¹ s⁻¹
Molecule: C[C@H](NC(=O)OCc1ccccc1)C(=O)N[C@@H](C)C(=O)Nc1ccc2c(ccc[n+]2C)c1
